Laboratory results as given in publication PMC5693322 (Blood, 2017).
Blank lines part the entries; values can stand above or below the compound they belong to.

Columns and labels:
ACVR1 (ALK2) = molecular target: T1, ACVR1 (ALK2) (Homo sapiens, UniProt Q04771); test: SelectScreen LanthaScreen Eu Kinase Binding Assay
T1 sequence (Q04771 21-509): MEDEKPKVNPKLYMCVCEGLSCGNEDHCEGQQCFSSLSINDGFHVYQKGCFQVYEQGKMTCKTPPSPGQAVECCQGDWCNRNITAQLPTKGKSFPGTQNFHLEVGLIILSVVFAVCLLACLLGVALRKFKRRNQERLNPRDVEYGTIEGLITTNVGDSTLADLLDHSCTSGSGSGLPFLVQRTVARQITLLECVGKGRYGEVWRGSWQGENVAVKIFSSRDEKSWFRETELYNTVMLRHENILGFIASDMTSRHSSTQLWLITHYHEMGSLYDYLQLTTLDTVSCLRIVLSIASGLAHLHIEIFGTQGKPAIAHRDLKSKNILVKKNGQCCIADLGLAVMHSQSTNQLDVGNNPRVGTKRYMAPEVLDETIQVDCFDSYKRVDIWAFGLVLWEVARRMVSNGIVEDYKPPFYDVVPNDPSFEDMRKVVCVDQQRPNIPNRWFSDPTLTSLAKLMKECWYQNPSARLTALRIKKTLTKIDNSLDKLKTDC

healthy rats = test: MMB treatment of healthy rats; type: in vivo, rat
patients = conditions: clinical studies ref 18, 20; cited from earlier work
[1] = system: IL-6-pSTAT3 in HepG2 cells; test: IL-6-induced phosphorylation of STAT3 in HepG2 cells, western blot; type: cell-based; conditions: HepG2, 10 ng/mL IL-6 20 min
Summary of the method: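 Western blot for pSTAT3 in HepG2 cells (EMEM, 10% FCS, 1% penicillin/streptomycin) after 20 min of 10 ng/mL IL-6, with test compound present. β-actin served as loading control. Values are percent of pSTAT3 induction relative to vehicle-treated cells, n = 2, mean ± SEM.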

[2] = system: BMP6-pSMAD1/5/8 in HepG2 cells; test: BMP6-induced phosphorylation of SMAD1/5/8 in HepG2 cells, western blot; type: cell-based; conditions: HepG2, 10 ng/mL BMP6 30 min, cpd added 2 hours before
Summary of the method: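 HepG2 cells were grown in EMEM with 10% FCS and 1% penicillin/streptomycin. Test compound was added 2 h before stimulation with BMP6 (10 ng/mL, 30 min). pSMAD1/5/8 was detected by western blot with HRP secondary antibodies, using β-actin as loading control. Results are percent of pSMAD1/5/8 induction normalized to vehicle-treated cells, n = 5, mean ± SEM.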

ACD rats = test: PG-APS-induced rat model of anemia of chronic disease; type: in vivo
Summary of the method: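 Female Lewis rats on standard diet (180 mg iron/kg) were made anemic by intraperitoneal PG-APS. From 2 weeks after PG-APS they received test compound 25 mg/kg or vehicle once daily for 3 days up to 21 days. Hb and RBC were counted on a Vet-ABC analyzer. Serum iron was measured by QuantiChrom kit. Spleen FPN1 was measured by western blot (n = 4). Liver Inhibin BB mRNA was measured by TaqMan RT-PCR on 4 μg of guanidinium-phenol-extracted RNA. Time points were compared by unpaired t test.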

[3] = system: FPN1 protein in RAW 264.7 cells; type: cell-based, murine; conditions: RAW 264.7, FeCl3 50 μM 20 h, hepcidin 1 μg/mL + MMB 10 nM-1 μM 6 h
Summary of the method: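 RAW 264.7 cells were cultured in DMEM with 10% FCS, 1% penicillin/streptomycin and 2 mM glutamine at 37°C and 5% CO2. FeCl3 (50 μM, 20 h) induced FPN1. Cells then received hepcidin (1 μg/mL) alone or with test compound (10, 100, 500 nM, 1 μM) for another 6 h. Untreated cells were controls. FPN1 was measured by western blot and densitometry, normalized to β-actin, n = 3 per group.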

[4] = healthy rats, 5, 10 or 25 mg/kg
[5] = healthy rats, any MMB dose, 3 days
[6] = ACD rats, 25 mg/kg once daily, days 14 and 21, vs vehicle
[7] = ACD rats, 5, 10 or 25 mg/kg for 3 days, hepatic nuclear extracts
[8] = ACD rats, 5, 10 or 25 mg/kg once daily for 3 days
[9] = ACD rats, 5, 10 or 25 mg/kg, 3 weeks, FACS

- IC50 (ACVR1 (ALK2)): 8.4 nM
Compound: N#CCNC(=O)c1ccc(-c2ccnc(Nc3ccc(N4CCOCC4)cc3)n2)cc1 [MMB, momelotinib]
- erythropoietic / circulating iron effects in healthy rats (healthy rats; [4]): did not induce any of these effects
- pSMAD1/5/8 protein levels (healthy rats; [4]): not affected
- pSTAT3 protein levels (healthy rats; [4]): not affected
- FPN1 protein levels in the spleen (healthy rats; [5]): no changes
- Hamp mRNA expression in the liver (healthy rats; [5]): no changes
- serum iron levels (healthy rats; [5]): no changes
- patients who experienced grade 3 or 4 anemia (patients): 3%
- inhibition of IL-6-pSTAT3 signaling [1]: inhibited
- inhibition of BMP6-pSMAD1/5/8 signaling [2]: inhibited
- mean corpuscular Hb (ACD rats; ACD rats, 25 mg/kg once daily): increase
- mean corpuscular volume (ACD rats; ACD rats, 25 mg/kg once daily): increase
- neutrophil count (ACD rats; ACD rats, 25 mg/kg once daily): reductions
- white blood cell count (ACD rats; ACD rats, 25 mg/kg once daily): reductions
- Hb concentrations (ACD rats; [6]): significant increase
- RBC count (ACD rats; [6]): significant increase
- FPN1 expression in the spleen (ACD rats; ACD rats, 25 mg/kg, 3 days): increase
- ferritin protein levels in the spleen (ACD rats; ACD rats, 25 mg/kg, 3 days): decreased
- circulating iron concentrations (ACD rats; ACD rats, 25 mg/kg, up to 21 days): increase
- Inhibin BB mRNA levels in the liver (ACD rats; ACD rats, 5, 10 or 25 mg/kg for 3 days): decreased
- pSMAD1/5/8 in the livers (ACD rats; [7]): dose-dependent reduction
- pSTAT3 in the livers (ACD rats; [7]): dose-dependent reduction
- liver Hamp mRNA expression (ACD rats; [8]): reduced
- serum hepcidin levels (ACD rats; [8]): dose-dependent decrease
- serum iron (ACD rats; [8]): dose-dependent increase
- numbers of mature RBCs in bone marrow (ACD rats; [9]): dose-dependent increase
- numbers of reticulocytes in bone marrow (ACD rats; [9]): dose-dependent increase
- splenic IL-6 cytokine mRNA levels (ACD rats; ACD rats, 3 days, especially at 25 mg/kg): modulated
- effect on FPN1 protein expression in presence of hepcidin [3]: no effect

- inhibitory activity in type I BMPR kinase / TGFBR1 binding assays (ACVR1 (ALK2); ACVR1/ALK2, BMPR1a/ALK3 and TGFBR1/ALK5 assays): no relevant inhibitory activity
Compound: N#CC[C@H](C1CCCC1)n1cc(-c2ncnc3[nH]ccc23)cn1 [RUX, ruxolitinib, reference compound]
- patients who experienced grade 3 or 4 anemia (patients): 45.2%
- inhibition of IL-6-pSTAT3 signaling [1]: blocked
- inhibition of BMP6-pSMAD1/5/8 signaling [2]: not BMP6-pSMAD1/5/8
